Laboratory results taken from ChEMBL document CHEMBL3525945, “Metabolic switching of BILR 355 in the presence of ritonavir. II. Uncovering novel contributions by gut bacteria and aldehyde oxidase” (Drug Metab Dispos, 2012).

Experiments:
[1] = Drug metabolism in human liver S9 fraction assessed as BILR355 formation at 10 uM by LC-MS/MS analysis in presence of NADPH; format: ADME, subcellular; conditions: s9, 10 µM
Procedure, shortened: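 BILR 402 (10 μM final) was incubated with human liver S9 or cytosol (1 mg/mL protein) in 0.05 M potassium phosphate pH 7.4 at 37 °C. Runs were done with or without 2.5 mM NADPH. Samples at 10, 20, 30 and 60 min were quenched in nevirapine/acetonitrile, filtered and analysed by LC-MS/MS; duplicate.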

Liver cytosol = test: Drug metabolism in human liver cytosol assessed as BILR516-18O and BILR516-16O metabolite formation at 5 uM after 60 mins by 18O incorporation based LC-MS/MS analysis; format: ADME, tissue-based; conditions: 1 h
Procedure, shortened: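 BILR 402 (5 μM final) was incubated with human liver cytosol in 0.05 M potassium phosphate buffer made with 100% H2^16O or H2^16O/H2^18O 82:18 (v/v), at 37 °C without NADPH. […] The M+2 isotope contribution was subtracted before calculating peak-area ratios; n=2.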

Cytochrome P450 2A6 = target: T1, Cytochrome P450 2A6 (Homo sapiens, UniProt P11509); test: Activity at recombinant CYP2A6 (unknown origin) expressed in baculovirus-infected insect cells assessed as enzyme-mediated drug depletion at 1 to 10 uM by LC-MS/MS analysis in presence of NADPH; format: ADME
T1 sequence (P11509 whole entry): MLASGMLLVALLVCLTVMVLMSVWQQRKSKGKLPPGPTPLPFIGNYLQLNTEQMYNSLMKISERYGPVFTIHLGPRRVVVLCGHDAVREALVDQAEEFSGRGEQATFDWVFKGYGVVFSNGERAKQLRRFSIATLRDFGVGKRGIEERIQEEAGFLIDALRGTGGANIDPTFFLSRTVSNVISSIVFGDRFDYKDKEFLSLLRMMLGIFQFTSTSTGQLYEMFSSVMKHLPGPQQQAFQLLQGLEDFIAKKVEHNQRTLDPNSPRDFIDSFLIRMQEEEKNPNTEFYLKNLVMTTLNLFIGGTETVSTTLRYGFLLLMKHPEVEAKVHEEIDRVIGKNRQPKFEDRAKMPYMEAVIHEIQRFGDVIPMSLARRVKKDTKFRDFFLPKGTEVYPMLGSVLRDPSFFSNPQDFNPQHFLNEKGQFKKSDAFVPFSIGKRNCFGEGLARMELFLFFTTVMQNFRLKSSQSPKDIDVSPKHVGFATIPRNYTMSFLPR
Procedure, shortened: (§1)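 BILR 402 (1 or 10 μM) with baculovirus/insect-cell recombinant CYPs, levels scaled to average liver content (1A2 2, 2A6 1, 2B6 0.1, 2C9 1.5, 2C19 1.5, 2D6 0.3, 3A4 5 pmol/mL). Buffer 0.1 M potassium phosphate, 5 mM MgCl2, pH 7.4; 2.5 mM NADPH; 37 °C. Non-transfected insect microsomes served as controls. Aliquots taken 0.5–30 min and acetonitrile-quenched; depletion measured by LC-MS/MS with isotope-labelled internal standard.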

Cytochrome P450 2C19 = Cytochrome P450 2C19 (Homo sapiens, UniProt P33261); test: Activity at recombinant CYP2C19 (unknown origin) expressed in baculovirus-infected insect cells assessed as enzyme-mediated drug depletion at 1 to 10 uM by LC-MS/MS analysis in presence of NADPH; format: ADME; procedure, shortened: as §1
Cytochrome P450 2D6 = Cytochrome P450 2D6 (Homo sapiens, UniProt P10635); test: Activity at recombinant CYP2D6 (unknown origin) expressed in baculovirus-infected insect cells assessed as enzyme-mediated drug depletion at 1 to 10 uM by LC-MS/MS analysis in presence of NADPH; format: ADME; procedure, shortened: as §1
Aldehyde oxidase = target: T2, Aldehyde oxidase (Homo sapiens, UniProt Q06278); test: Drug metabolism in human liver cytosol assessed as intrinsic clearance for high affinity low capacity site aldehyde-oxidase-mediated BILR516 metabolite formation measured per mg protein after 10 mins by Eadie-Hofstee plot analysis; format: ADME, tissue-based
T2 sequence (Q06278 whole entry): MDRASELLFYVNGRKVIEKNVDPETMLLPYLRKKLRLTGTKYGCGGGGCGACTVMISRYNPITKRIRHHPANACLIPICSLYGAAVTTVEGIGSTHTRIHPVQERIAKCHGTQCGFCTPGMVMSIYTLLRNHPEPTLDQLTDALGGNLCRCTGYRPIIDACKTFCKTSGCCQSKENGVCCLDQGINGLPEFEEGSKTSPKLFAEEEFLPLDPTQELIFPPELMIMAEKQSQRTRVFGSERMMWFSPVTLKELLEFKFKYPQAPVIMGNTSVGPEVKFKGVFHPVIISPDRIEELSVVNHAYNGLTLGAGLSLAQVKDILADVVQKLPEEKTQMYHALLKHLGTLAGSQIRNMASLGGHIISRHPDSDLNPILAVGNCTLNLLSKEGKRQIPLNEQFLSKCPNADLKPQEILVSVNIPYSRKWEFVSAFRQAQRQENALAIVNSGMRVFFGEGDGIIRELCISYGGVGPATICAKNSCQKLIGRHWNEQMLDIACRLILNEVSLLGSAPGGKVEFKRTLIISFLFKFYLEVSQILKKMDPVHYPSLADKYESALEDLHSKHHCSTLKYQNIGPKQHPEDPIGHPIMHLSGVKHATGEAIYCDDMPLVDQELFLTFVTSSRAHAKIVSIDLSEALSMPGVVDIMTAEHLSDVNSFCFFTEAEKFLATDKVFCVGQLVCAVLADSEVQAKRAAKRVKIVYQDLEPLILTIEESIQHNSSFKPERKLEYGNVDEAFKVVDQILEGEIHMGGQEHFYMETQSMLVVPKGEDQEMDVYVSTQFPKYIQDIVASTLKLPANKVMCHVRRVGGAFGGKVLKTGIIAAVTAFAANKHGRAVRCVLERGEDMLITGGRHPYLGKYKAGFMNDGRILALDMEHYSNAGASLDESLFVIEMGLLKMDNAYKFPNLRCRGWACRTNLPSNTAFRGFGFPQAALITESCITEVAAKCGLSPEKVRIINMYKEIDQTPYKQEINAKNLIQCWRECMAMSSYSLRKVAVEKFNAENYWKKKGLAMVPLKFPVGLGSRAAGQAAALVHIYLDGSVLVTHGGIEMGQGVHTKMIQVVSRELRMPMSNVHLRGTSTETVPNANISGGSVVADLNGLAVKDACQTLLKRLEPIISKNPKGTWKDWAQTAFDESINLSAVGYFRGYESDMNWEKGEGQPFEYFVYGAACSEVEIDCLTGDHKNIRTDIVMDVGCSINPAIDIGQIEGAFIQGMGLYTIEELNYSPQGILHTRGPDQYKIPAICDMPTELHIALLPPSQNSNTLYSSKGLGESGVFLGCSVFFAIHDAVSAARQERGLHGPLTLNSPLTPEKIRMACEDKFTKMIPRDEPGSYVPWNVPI
Procedure, shortened: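 Human liver cytosol (0.1 mg/mL) was incubated with BILR 402 at 12 concentrations, 0.061–125 μM, for 10 min at 37 °C in 0.05 M potassium phosphate pH 7.4 without NADPH, within the linear range for protein and time. […] Apparent Km and Vmax were derived from the kinetic data.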

Chain of Cytochrome P450 2D6 (P10635 whole entry): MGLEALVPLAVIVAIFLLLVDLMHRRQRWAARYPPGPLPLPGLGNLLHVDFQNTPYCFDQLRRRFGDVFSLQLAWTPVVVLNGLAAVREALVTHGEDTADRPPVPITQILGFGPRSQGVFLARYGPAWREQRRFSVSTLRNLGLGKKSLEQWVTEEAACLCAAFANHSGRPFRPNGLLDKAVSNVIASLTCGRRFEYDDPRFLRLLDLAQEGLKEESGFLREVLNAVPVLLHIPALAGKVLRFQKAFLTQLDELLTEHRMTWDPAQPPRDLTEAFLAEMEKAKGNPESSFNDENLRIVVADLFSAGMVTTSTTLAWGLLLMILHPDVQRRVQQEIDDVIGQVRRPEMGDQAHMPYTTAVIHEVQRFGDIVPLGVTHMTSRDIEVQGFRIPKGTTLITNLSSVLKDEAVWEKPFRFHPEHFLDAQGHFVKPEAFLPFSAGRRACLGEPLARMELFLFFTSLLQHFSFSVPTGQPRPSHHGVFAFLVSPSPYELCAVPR
Chain of Cytochrome P450 2C19 (P33261 whole entry): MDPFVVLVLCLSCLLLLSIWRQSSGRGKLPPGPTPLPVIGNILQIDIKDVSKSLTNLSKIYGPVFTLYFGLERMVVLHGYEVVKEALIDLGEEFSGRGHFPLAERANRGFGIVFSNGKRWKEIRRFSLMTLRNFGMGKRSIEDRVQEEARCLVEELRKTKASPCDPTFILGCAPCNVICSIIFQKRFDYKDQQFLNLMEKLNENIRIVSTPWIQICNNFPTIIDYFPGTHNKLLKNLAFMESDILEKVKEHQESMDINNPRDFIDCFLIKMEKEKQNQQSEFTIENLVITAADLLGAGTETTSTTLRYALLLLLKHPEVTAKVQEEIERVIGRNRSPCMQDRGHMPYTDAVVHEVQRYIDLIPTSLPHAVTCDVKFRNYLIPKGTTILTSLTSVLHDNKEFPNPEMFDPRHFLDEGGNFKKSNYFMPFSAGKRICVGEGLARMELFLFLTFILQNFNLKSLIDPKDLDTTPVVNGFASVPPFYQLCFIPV

Drug metabolism [1]: metabolite_detected | Drug metabolism (Liver cytosol): metabolite_detected | Drug metabolism (Cytochrome P450 2A6): metabolite_not_detected | Drug metabolism (Cytochrome P450 2C19): metabolite_not_detected | Drug metabolism (Cytochrome P450 2D6): metabolite_not_detected | CLHH (Aldehyde oxidase): 437 µL/min/mg
SMILES: CCN1c2ncc(CCOc3ccnc4ccccc34)cc2C(=O)N(C)c2cccnc21
